Test results from publication PMC6061410 (Clinical Drug Investigation, 2018).

Columns and labels:
[1] = system: healthy young and healthy elderly subjects; experiment: Safety and tolerability; format: in vivo, human; details: young
In short: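 Adverse events were recorded by system organ class and preferred term in the treated set. This was 84 healthy young or elderly subjects randomised 3:1 to oral drug or placebo over 14 days, across seven ascending dose groups with a safety review before each escalation. Changes were assessed against the last pre-dose baseline measurement.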

Intrinsic solubility = format: physicochemical

With `C[C@@H](Oc1ccc(S(C)(=O)=O)cc1C(=O)N1C[C@@H]2C[C@]2(c2cc(C(F)(F)F)on2)C1)C(F)(F)F` [BI 425809] the “General disorders and administration site conditions” value ([1]; part 1, 25 mg QD) was 0 (–) n (%), the Headache ([1]; part 1, 25 mg QD) was 3 (33.3) n (%) and the Infections and infestations ([1]; part 1, 25 mg QD) was 2 (22.2) n (%). The Insomnia ([1]; part 1, 25 mg QD) was 0 (–) n (%), the “Musculoskeletal and connective tissue disorders” value ([1]; part 1, 25 mg QD) was 0 (–) n (%) and the Nasopharyngitis ([1]; part 1, 25 mg QD) was 2 (22.2) n (%). The Nervous system disorder ([1]; part 1, 25 mg QD) was 3 (33.3) n (%), the Ocular discomfort ([1]; part 1, 25 mg QD) was 0 (–) n (%) and the Psychiatric disorders ([1]; part 1, 25 mg QD) was 1 (11.1) n (%). For the same compound, the “Subjects with AEs leading to study discontinuation” value (“Subjects with AEs leading” for short) ([1]; part 1, 25 mg QD) was 0 (–) n (%), the “Subjects with investigator-defined drug-related AEs” value ([1]; part 1, 25 mg QD) was 6 (66.7) n (%) and the “Total with AEs” value ([1]; part 1, 25 mg QD) was 7 (77.8) n (%). For the same compound, the Vision blurred ([1]; part 1, 25 mg QD) was 2 (22.2) n (%), the Dizziness ([1]; part 1, 50 mg QD) was 1 (11.1) n (%) and the Eye disorders ([1]; part 1, 50 mg QD) was 3 (33.3) n (%). The Gastrointestinal disorders ([1]; part 1, 50 mg QD) was 0 (–) n (%), the “General disorders and administration site conditions” value ([1]; part 1, 50 mg QD) was 2 (22.2) n (%) and the Headache ([1]; part 1, 50 mg QD) was 3 (33.3) n (%). The Infections and infestations ([1]; part 1, 50 mg QD) was 1 (11.1) n (%), the Insomnia ([1]; part 1, 50 mg QD) was 0 (–) n (%) and the “Musculoskeletal and connective tissue disorders” value ([1]; part 1, 50 mg QD) was 1 (11.1) n (%). For the same compound, the Nasopharyngitis ([1]; part 1, 50 mg QD) was 0 (–) n (%), the Nervous system disorder ([1]; part 1, 50 mg QD) was 3 (33.3) n (%) and the Ocular discomfort ([1]; part 1, 50 mg QD) was 0 (–) n (%). The Psychiatric disorders ([1]; part 1, 50 mg QD) was 0 (–) n (%), the “Subjects with AEs leading” value ([1]; part 1, 50 mg QD) was 0 (–) n (%) and the “Subjects with investigator-defined drug-related AEs” value ([1]; part 1, 50 mg QD) was 6 (66.7) n (%). For the same compound, the “Total with AEs” value ([1]; part 1, 50 mg QD) was 6 (66.7) n (%), the Vision blurred ([1]; part 1, 50 mg QD) was 1 (11.1) n (%) and the Dizziness ([1]; part 1, 75 mg BID) was 2 (22.2) n (%). The Eye disorders ([1]; part 1, 75 mg BID) was 2 (22.2) n (%), the Gastrointestinal disorders ([1]; part 1, 75 mg BID) was 0 (–) n (%) and the “General disorders and administration site conditions” value ([1]; part 1, 75 mg BID) was 1 (11.1) n (%). For the same compound, the Headache ([1]; part 1, 75 mg BID) was 0 (–) n (%), the Infections and infestations ([1]; part 1, 75 mg BID) was 0 (–) n (%) and the Insomnia ([1]; part 1, 75 mg BID) was 3 (33.3) n (%). For the same compound, the “Musculoskeletal and connective tissue disorders” value ([1]; part 1, 75 mg BID) was 0 (–) n (%), the Nasopharyngitis ([1]; part 1, 75 mg BID) was 0 (–) n (%) and the Nervous system disorder ([1]; part 1, 75 mg BID) was 2 (22.2) n (%). For the same compound, the Ocular discomfort ([1]; part 1, 75 mg BID) was 2 (22.2) n (%), the Psychiatric disorders ([1]; part 1, 75 mg BID) was 3 (33.3) n (%) and the “Subjects with AEs leading” value ([1]; part 1, 75 mg BID) was 0 (–) n (%). For the same compound, the “Subjects with investigator-defined drug-related AEs” value ([1]; part 1, 75 mg BID) was 6 (66.7) n (%), the “Total with AEs” value ([1]; part 1, 75 mg BID) was 6 (66.7) n (%) and the Vision blurred ([1]; part 1, 75 mg BID) was 0 (–) n (%). The Dizziness ([1]; part 1, 75 mg QD) was 3 (33.3) n (%), the Eye disorders ([1]; part 1, 75 mg QD) was 0 (–) n (%) and the Fatigue ([1]; part 1, 75 mg QD) was 1 (11.1) n (%). For the same compound, the Gastrointestinal disorders ([1]; part 1, 75 mg QD) was 2 (22.2) n (%), the “General disorders and administration site conditions” value ([1]; part 1, 75 mg QD) was 1 (11.1) n (%) and the Headache ([1]; part 1, 75 mg QD) was 4 (44.4) n (%). The Infections and infestations ([1]; part 1, 75 mg QD) was 1 (11.1) n (%), the Insomnia ([1]; part 1, 75 mg QD) was 0 (–) n (%) and the “Musculoskeletal and connective tissue disorders” value ([1]; part 1, 75 mg QD) was 1 (11.1) n (%). For the same compound, the Nasopharyngitis ([1]; part 1, 75 mg QD) was 1 (11.1) n (%), the Nervous system disorder ([1]; part 1, 75 mg QD) was 5 (55.6) n (%) and the Ocular discomfort ([1]; part 1, 75 mg QD) was 0 (–) n (%). The Psychiatric disorders ([1]; part 1, 75 mg QD) was 0 (–) n (%), the “Subjects with AEs leading” value ([1]; part 1, 75 mg QD) was 0 (–) n (%) and the “Subjects with investigator-defined drug-related AEs” value ([1]; part 1, 75 mg QD) was 5 (55.6) n (%). For the same compound, the “Total with AEs” value ([1]; part 1, 75 mg QD) was 6 (66.7) n (%), the Vision blurred ([1]; part 1, 75 mg QD) was 0 (–) n (%) and the Dizziness ([1]; part 1, Total BI n = 45) was 7 (15.6) n (%). For the same compound, the Eye disorders ([1]; part 1, Total BI n = 45) was 7 (15.6) n (%), the Fatigue ([1]; part 1, Total BI n = 45) was 1 (2.2) n (%) and the Gastrointestinal disorders ([1]; part 1, Total BI n = 45) was 5 (11.1) n (%). The “General disorders and administration site conditions” value ([1]; part 1, Total BI n = 45) was 4 (8.9) n (%), the Headache ([1]; part 1, Total BI n = 45) was 13 (28.9) n (%) and the Infections and infestations ([1]; part 1, Total BI n = 45) was 5 (11.1) n (%). For the same compound, the Insomnia ([1]; part 1, Total BI n = 45) was 3 (6.7) n (%), the “Musculoskeletal and connective tissue disorders” value ([1]; part 1, Total BI n = 45) was 3 (6.7) n (%) and the Nasopharyngitis ([1]; part 1, Total BI n = 45) was 3 (6.7) n (%). The Nervous system disorder ([1]; part 1, Total BI n = 45) was 17 (37.8) n (%), the Ocular discomfort ([1]; part 1, Total BI n = 45) was 2 (4.4) n (%) and the Psychiatric disorders ([1]; part 1, Total BI n = 45) was 4 (8.9) n (%). For the same compound, the “Subjects with AEs leading” value ([1]; part 1, Total BI n = 45) was 0 (–) n (%), the “Subjects with investigator-defined drug-related AEs” value ([1]; part 1, Total BI n = 45) was 27 (60.0) n (%) and the “Total with AEs” value ([1]; part 1, Total BI n = 45) was 30 (66.7) n (%). For the same compound, the Vision blurred ([1]; part 1, Total BI n = 45) was 3 (6.7) n (%), the Eye disorders ([1]; parts 1 and 2, BI n = 57) was 7 (12.3) n (%) and the Gastrointestinal disorders ([1]; parts 1 and 2, BI n = 57) was 5 (8.8) n (%). For the same compound, the “General disorders and administration site conditions” value ([1]; parts 1 and 2, BI n = 57) was 4 (7.0) n (%), the Infections and infestations ([1]; parts 1 and 2, BI n = 57) was 6 (10.5) n (%) and the “Musculoskeletal and connective tissue disorders” value ([1]; parts 1 and 2, BI n = 57) was 3 (5.3) n (%). For the same compound, the Nervous system disorder ([1]; parts 1 and 2, BI n = 57) was 18 (31.6) n (%), the Psychiatric disorders ([1]; parts 1 and 2, BI n = 57) was 4 (7.0) n (%) and the “Subjects with AEs leading” value ([1]; parts 1 and 2, BI n = 57) was 0 (–) n (%). The “Subjects with investigator-defined drug-related AEs” value ([1]; parts 1 and 2, BI n = 57) was 27 (47.4) n (%), the “Total with AEs” value ([1]; parts 1 and 2, BI n = 57) was 32 (56.1) n (%) and the intrinsic solubility (Intrinsic solubility) was “low intrinsic solubility”.
